# PubChem BioAssay AID504483 (The Scripps Research Institute Molecular Screening Center, 2011)
# The source made the active and inactive calls.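 The calls were made as follows: active = inhibition of the enzyme at or above 50% at 0.1 µM compound; inactive = the rest.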
# Target: Platelet-activating factor acetylhydrolase (Mus musculus) (UniProt Q60963)
# Experiment: mouse pPAFAH inhibition, late-stage follow-up, selectivity assay for PAFAH2 inhibitor project, cell lysate, gel-based competitive ABPP, COS-7 proteome, fluorescence (AID 504483)
# Conditions: murine pPAFAH, gel ABPP FP-Rh, at 1 µM (top of the series)
# How it was run: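 Material: soluble COS-7 proteome expressing murine pPAFAH; medium: DPBS buffer; probe or stimulus: FP-Rh, 2 µM final; timing: compound 30 min at 25 °C, FP-Rh 30 min; technique: gel ABPP, in-gel fluorescence band density; control set: DMSO-only high, blank-gel background low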
# Chain of Platelet-activating factor acetylhydrolase (Mus musculus) (Q60963 whole entry, looked up): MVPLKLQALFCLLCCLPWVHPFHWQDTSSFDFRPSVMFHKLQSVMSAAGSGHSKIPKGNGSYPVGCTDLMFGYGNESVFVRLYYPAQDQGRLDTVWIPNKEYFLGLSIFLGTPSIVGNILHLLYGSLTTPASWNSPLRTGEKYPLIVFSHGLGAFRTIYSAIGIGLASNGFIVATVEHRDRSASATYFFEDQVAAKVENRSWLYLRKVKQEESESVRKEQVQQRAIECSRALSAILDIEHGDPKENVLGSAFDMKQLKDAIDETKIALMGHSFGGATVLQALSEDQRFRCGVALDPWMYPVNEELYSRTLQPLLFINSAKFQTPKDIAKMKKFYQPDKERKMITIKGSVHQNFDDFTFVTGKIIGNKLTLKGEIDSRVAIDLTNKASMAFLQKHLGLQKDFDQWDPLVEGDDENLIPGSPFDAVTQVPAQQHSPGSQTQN
smiles,measurement,value
O=C(N1CCCC1)n1ncc(-c2ccc(-c3ccccc3)cc2)n1,inhibition,85% (inactive)
